# S100A4 MyoIIA = inhibitors of human S100A4 binding to myosin IIA peptide | S100A4/TAMRA-MyoIIA peptide fluorescence polarization | 360,000 tested, 0.14% active | P26447 | inhibition, % at 10.7 µM | AID 652163;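 active = mean inhibition of at least 70% across replicates, with every replicate also reaching that level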
#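 Test system: S100A4 monomer protein. Medium: HEPES buffer with Ca2+, pH 7.2. Reagent: fluorescent myosin IIA peptide, 5 nM. Compound dosing: single-point compound testing. Timing: 5 min between mix addition and reading. Benchmarks: DMSO neutral and TFP positive wells.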
# RAD54 inh = RAD54 (human) branch migration inhibition | inhibition, % at 10.4 µM | Q92698 | 360,000 tested, 0.14% active | RAD54 Holliday junction branch migration, FAM/BHQ fluorescence;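 active = mean normalized replicate activity at least 40 and at least half of replicates scoring 40 or more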;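 also: inhibitors cause a drop in the FAM fluorescence signal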
# Target sequence (Q92698 whole entry, looked up): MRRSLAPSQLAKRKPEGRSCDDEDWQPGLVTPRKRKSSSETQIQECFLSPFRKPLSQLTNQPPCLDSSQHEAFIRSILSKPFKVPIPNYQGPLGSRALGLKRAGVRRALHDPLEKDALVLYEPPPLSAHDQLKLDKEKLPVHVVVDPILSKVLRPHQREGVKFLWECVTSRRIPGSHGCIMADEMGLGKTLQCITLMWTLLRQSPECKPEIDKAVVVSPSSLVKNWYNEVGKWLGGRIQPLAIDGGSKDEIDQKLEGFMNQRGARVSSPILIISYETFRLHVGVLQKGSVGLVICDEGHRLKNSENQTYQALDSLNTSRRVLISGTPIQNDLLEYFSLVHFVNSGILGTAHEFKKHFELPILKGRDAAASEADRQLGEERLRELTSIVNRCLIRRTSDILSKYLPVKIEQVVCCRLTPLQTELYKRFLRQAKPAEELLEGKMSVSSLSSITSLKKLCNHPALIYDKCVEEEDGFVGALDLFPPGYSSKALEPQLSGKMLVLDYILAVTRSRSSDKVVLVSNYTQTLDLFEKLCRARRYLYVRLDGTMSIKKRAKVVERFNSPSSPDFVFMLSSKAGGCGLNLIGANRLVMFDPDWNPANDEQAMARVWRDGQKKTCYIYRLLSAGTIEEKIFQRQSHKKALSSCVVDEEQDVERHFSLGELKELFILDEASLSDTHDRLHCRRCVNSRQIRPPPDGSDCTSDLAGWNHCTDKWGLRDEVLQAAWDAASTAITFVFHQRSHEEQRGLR
# CASP6 VEID inh = inhibitors of human caspase-6; P55212; purified caspase-6, Z-VEID-R110 cleavage fluorescence; 350,000 tested, 0.53% active; inhibition, % at 12.5 µM; AID 686996;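 active = mean inhibition across replicates at least about 35%, with every replicate also reaching that limit, limit read from the data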
# AF4-AF9 inh = MLL-AF4/AF9 protein interaction inhibition | 350,000 tested, 0.47% active | inhibition, % at 10 µM | P42568 | AlphaScreen, biotin-AF4 peptide binding to FLAG-AF9;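 active = every replicate reaching a set inhibition limit, whatever the replicate mean, cut at about 25% in these data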
# RAD52 anneal inh = inhibitors of human RAD52 DNA annealing | P43351 | recombinant RAD52 DNA annealing, FRET fluorescence | inhibition, % at 18.7 µM | 360,000 tested, 0.46% active;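 active = every replicate showing at least 50% inhibition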
# XiGFP reactiv = activators of X-chromosome reactivation in mouse fibroblasts; AID 743238; activation, % at 7.58 µM; 360,000 tested, 0.055% active; XiGFP mouse fibroblasts, % GFP-positive cells imaging, 3 d; cells co-treated with 5-aza-dC sensitizer; scaled so ellipticine positive control = 100%;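 active = mean normalized replicate activation at least 10% and every replicate at or above 10%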
#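 assay system = SV40-immortalized XiGFP fibroblast cells, line 68-5-11 | buffer or medium = DMEM plus 5-aza-dC sensitizer | doses = single-point pinned compound dosing | times = 3-day compound exposure, then 15 min fixation at room temperature | benchmarks = positive control ellipticine, 6 µM final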
# Hits are given with their value; n = inactive; x = not tested or not shown; + = active, no number; ! = a repeat was not active. Compounds with a hit are over-represented: about 1.3% of the library has one in this group of screens.
SMILES,S100A4 MyoIIA,RAD54 inh,CASP6 VEID inh,AF4-AF9 inh,RAD52 anneal inh,XiGFP reactiv
C[C@H]1CN([C@@H](C)CO)C(=O)c2cc(C#CC3CCCCC3)cnc2O[C@@H]1CN(C)S(=O)(=O)c1cccc(F)c1,n,n,n,32,n,n
CCCC#Cc1cnc2c(c1)C(=O)N([C@@H](C)CO)C[C@@H](C)[C@H](CN(C)Cc1ccncc1)O2,n,n,n,n,n,n
C[C@H]1CN([C@@H](C)CO)C(=O)c2cc(/C=C/c3ccccc3)cnc2O[C@@H]1CN(C)C(=O)c1ccc2c(c1)OCO2,n,n,n,n,n,n
COc1ccc(S(=O)(=O)N[C@@H]2CC[C@@H](CC(=O)NCCc3ccncc3)O[C@@H]2CO)cc1,n,n,n,n,n,n
COc1ccc2c3c(n(C)c2c1)[C@H](CO)NCC31CN(CC2CCOCC2)C1,n,x,n,35.1,75.8,n
C#CCOCCOCCOCCNc1nc(N2CCN(C(=O)[C@H]([C@@H](C)CC)n3cc([C@@H](N)CC(C)C)nn3)CC2)nc(N2CCN(C(=O)[C@H](Cc3ccc(O)cc3)n3cc([C@@H](N)CC(C)C)nn3)CC2)n1,n,x,n,28,n,n
CCNC(=O)C[C@H]1CC[C@H]2[C@H](COc3ccc(NC(=O)Nc4cccc(Cl)c4)cc3C(=O)N2C)O1,n,n,n,n,n,n
C[C@@H]1CN([C@H](C)CO)C(=O)c2cc(NC(=O)NC3CCCCC3)ccc2O[C@@H]1CN(C)C(=O)Nc1ccccc1,n,n,n,n,n,n
COc1ccc(/C=N/NC(=O)c2cccnc2)cc1CN1CCc2cc(OC)c(OC)cc2C1C (stereo not given),n,x,n,n,n,n
C/C=C/c1ccc2c(c1)O[C@H](CN(C)C(=O)CN1CCOCC1)[C@H](C)CN([C@@H](C)CO)S2(=O)=O,n,n,n,n,n,n
COc1ccc(NC(=O)Nc2ccc3c(c2)CC(=O)N([C@@H](C)CO)C[C@@H](C)[C@H](CN(C)Cc2ccc(-c4ccccc4)cc2)O3)cc1,n,n,n,n,57.5,n
CCCNC(=O)N1[C@@H](CO)[C@@H](c2ccccc2)C12CN(C(=O)c1cccnc1)C2,n,x,n,n,n,n
CC(=O)N(C)C[C@@H]1Oc2ccccc2CC(=O)N(C)C[C@H]1C,x,x,x,x,x,n
Cc1cc(/C=N/Nc2ccc([N+](=O)[O-])cn2)c(C)n1-c1ccc(C(=O)O)cc1,n,x,43,n,n,n
O=C1ON=C(c2ccccc2)/C1=C/c1ccccc1,n,n,n,n,n,n
O=C(C1CCCCC1)N1C[C@@H]2N[C@H](C1)C2c1ccc(-c2ccccc2F)cc1 (stereo not given in full),n,x,n,n,57.1!,n
O=C(NCC[C@@H]1CC[C@H](NC(=O)c2cccnc2)[C@@H](CO)O1)Nc1ccc(C(F)(F)F)cc1,n,n,n,n,n,n
C/C(=N\NC(=S)Nc1cccc(C)c1)c1ccco1,n,x,n,36,n,n
C[C@@H]1CN([C@H](C)CO)C(=O)c2cc(NC(=O)C3CCCCC3)ccc2O[C@@H](C)CCCCO[C@@H]1CN(C)S(=O)(=O)c1ccccc1,n,n,n,n,n,n
CCCNC(=O)N1CC2(C1)CN(C(=O)c1ccccc1)[C@@H](CO)c1[nH]c3cc(OC)ccc3c12,n,x,n,n,n,n
Cc1ccc(C(=O)COC(=O)C2CC3CCCC(C2)C3=O)cc1[N+](=O)[O-] (stereo not given),140.4,n,n,n,n,n
COc1ccc2c3c([nH]c2c1)[C@@H](CO)N(S(C)(=O)=O)CC31CCN(Cc2nccs2)CC1,x,x,x,n,x,n
Cc1noc(C)c1S(=O)(=O)Nc1ccc2c(c1)C(=O)N([C@H](C)CO)C[C@H](C)[C@@H](CN(C)S(=O)(=O)c1cn(C)cn1)O2,n,x,n,n,n,n
Cc1ccc(C(=O)NCc2ccccn2)cc1NC1=NC2CS(=O)(=O)CC2S1 (stereo not given),n,n,n,n,n,22.4
CN(C)CC#Cc1ccc([C@H]2[C@H](CO)N3CCCCN(C(=O)CN(C)C)C[C@@H]23)cc1,n,n,n,n,74.2,n
SMILES,S100A4 MyoIIA,RAD54 inh,CASP6 VEID inh,AF4-AF9 inh,RAD52 anneal inh,XiGFP reactiv
CSc1ccccc1NC(=O)Nc1cccc(F)c1,n,x,n,n,n,n
COc1ccc(NC(=O)Nc2ccc3c(c2)OC[C@H](C)NC[C@@H](C)[C@@H](OC)CN(C)C3=O)cc1,n,n,n,n,n,n
C[C@@H]1CN([C@@H](C)CO)C(=O)c2cc(NS(=O)(=O)c3cn(C)cn3)ccc2O[C@@H](C)CCCCO[C@@H]1CN(C)S(=O)(=O)c1ccc(Cl)cc1,n,n,n,n,n,n
C[C@H](C(=O)N(C)C[C@@H]1OCc2ccccc2-c2c(n(C)c3ccccc23)C(=O)N([C@H](C)CO)C[C@@H]1C)c1ccccc1,x,x,x,x,x,n
CC(=O)N1CC(c2ccccc2)C(c2ccc(Cl)cc2)=N1 (stereo not given),n,n,n,n,n,n
CC1CCN(CCCNC(=O)COc2cc(=O)n(C)c3ccccc23)CC1,n,n,78,x,n,x
CCCNC(=O)Nc1ccc2c(c1)OC[C@H](C)N(C(=O)C1CC1)C[C@H](C)[C@@H](OC)CN(C)C2=O,92.6,n,n,n,n,n
COc1cccc(NC(=O)Nc2ccc3c(c2)C(=O)N(C)C[C@H](OC)[C@@H](C)CN(C)[C@@H](C)CO3)c1,n,n,n,n,79.2,n
O=C(O)/C=C/c1ccc([N+](=O)[O-])o1,n,x,61,n,n,n
CO[C@H]1CN(C)C(=O)c2ccc(NC(=O)c3ccccc3F)cc2OC[C@H](C)NC[C@@H]1C,126,x,n,n,n,n
CCOC(=O)/C(C#N)=C/c1c(N2CCN(c3cccc(Cl)c3)CC2)nc2c(C)cccn2c1=O,n,n,53,n,n,n
C[C@@H]1CCCCO[C@H](CN(C)CC2CC2)[C@H](C)CN([C@@H](C)CO)C(=O)c2cc(NC(=O)Nc3ccccc3)ccc2O1,n,n,n,n,57,n
Cc1ccc(/C=C2/C(=O)ON=C2c2ccccc2)o1,n,x,59.6,n,n,n
O=C(Nc1cccc(F)c1)N1[C@@H]2CNC[C@H]1C2c1ccc(-c2cccc(F)c2)cc1 (stereo not given in full),n,x,n,n,54!,n
O=C(NC[C@@H]1CC[C@H]2[C@H](CN2Cc2cccc(Cl)c2)O1)C1CCC1,n,x,n,n,n,x
C[C@@H]1CN([C@H](C)CO)C(=O)c2cc(NC(=O)CCN3CCOCC3)ccc2O[C@H]1CN(C)Cc1ccc2c(c1)OCO2,n,n,n,n,n,n
Cc1cc(/C=N/N2CCN(C)CC2)c(C)n1-c1ccc(Cl)cc1,n,n,n,48,n,n
O=C(Nc1n[nH]c(=S)s1)c1ccco1,n,n,n,n,n,n
